Assay results gathered from unrelated publications.
Target: Mitogen-activated protein kinase kinase kinase 9 (MAP3K9, Homo sapiens, UniProt P80192)
Observed: enzyme activity
Action: inhibitor

SMILES	method	concentration	remaining activity [%]
Cc1nn(CC(F)(F)F)cc1Nc1ncc(C2CC2)c(NCc2ccc(S(N)(=O)=O)cc2)n1	radiometric	1 µM	90
CC(C)(O)[C@H]1CC[C@H](Nc2ccc3ncc(-c4cccc(C(F)(F)F)c4)n3n2)CC1	–	1 µM	77
Cc1cnc(NC2CCOCC2)nc1-n1cnc(C(=O)NC(CN)c2cc(F)cc(Cl)c2)c1 (stereo not shown)	radiometric	1 µM	94
Cc1nn(CC(F)(F)F)cc1Nc1ncc(Br)c(NCCc2cnc[nH]2)n1	radiometric	1 µM	30
Cc1sc(C(=O)NC2COC2)cc1-n1cc(NC(=O)Nc2c(F)cccc2Cl)cn1	–	10 µM	87.5
COc1cc(Nc2cnc(C#N)c(O[C@H](C)CN(C)C)n2)ncc1-c1cnn(C)c1	radiometric	10 µM	48
CN1CCc2cc(Nc3ncc(C4CC4)c(NCCCNC(=O)C4CCC4)n3)ccc2C1	radiometric	1 µM	14
O=C(Nc1cnn(-c2csc(C(=O)NC3COC3)c2)c1)Nc1c(F)cccc1Cl	–	5 µM	88.5
FC(F)c1nc2ccccc2n1-c1nc(N2CCOCC2)nc(N2CCOCC2)n1	–	10 µM	86
NS(=O)(=O)c1ccc(CNc2ccnc(Nc3cccc(CN4CCOCC4)c3)n2)cc1	radiometric	1 µM	81
CC(C)(C)c1nc2c(s1)c1nc(N)ncc1c1ccc(NS(=O)(=O)c3c(F)cccc3F)c(F)c12	radiometric	1 µM	66
CCN(CC)c1ccc(C2=NNC(=O)CC2C)cc1[N+](=O)[O-] (stereo not shown)	–	10 µM	100
CC(C)(C)c1nc(-c2cccc(NS(=O)(=O)c3c(F)cccc3F)c2F)c(-c2ccnc(N)n2)s1	radiometric	1 µM	70
O=C(NCCCNc1ccnc(Nc2cccc(NC(=O)N3CCCC3)c2)n1)C1CCC1	radiometric	1 µM	79
Cc1ccc(C(=O)Nc2ccc(CN3CCN(C)CC3)c(C(F)(F)F)c2)cc1C#Cc1cnc2cccnn12	–	23.5 nM	96
Cc1nn(CC(F)(F)F)cc1Nc1nccc(NCc2ccc(S(N)(=O)=O)cc2)n1	radiometric	1 µM	97
COc1cc(Cl)c(C(=O)N[C@@H](CN[C@H]2CC[C@@H](N)CC2)Cc2ccc(C#N)cc2)cc1-c1ccc(CN[C@H](C)c2ccc(C)cc2)o1	–	1 µM	97
Oc1cccc(-c2nc(N3CCOCC3)c3oc4ncccc4c3n2)c1	–	10 µM	65
CCCOc1ccc(OC)c(F)c1C(=O)c1ccc(C(=O)N[C@@H]2CNC[C@H]2NC(=O)c2ccc3[nH]ncc3c2)cc1	–	10 µM	32
